For orientation: IC50 means the midpoint of a concentration-inhibition curve. A high value points to lower potency.

Consider 11 compounds from ChEMBL document CHEMBL1124072, “1,2,4-Trioxanes as potential antimalarial agents” (J Med Chem, 1988).

Values after ≈ are worked out from the molar mass of the structure shown.

The subject of this experiment is Plasmodium falciparum. Put plainly: In vitro EC50 against chloroquine susceptible Plasmodium falciparum by [3H]hypoxanthine incorporation. The format is functional, organism-based. In short, it runs like this:
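Chloroquine-susceptible P. falciparum cultured in vitro and tested by the Desjardins method. Inhibition of parasite [3H]hypoxanthine uptake is the read-out. The value is the concentration (ng/mL) giving 50% inhibition of uptake.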
The compound `CC(C[C@@]12C=C[C@]3(OO1)C(C)(C)CCC[C@@]3(C)O2)OC(=O)c1ccccc1` (stereo partly specified) had an IC50 of 0.733 µg/mL (≈ 1.97 µM).

The compound `COC(=O)C[C@@]12C=C[C@]3(OO1)C(C)(C)CCC[C@@]3(C)O2` came in with a 50% inhibitory concentration (IC50) of 0.096 µg/mL (≈ 0.34 µM). For `COC(=O)C[C@@]12CC[C@]3(OO1)C(C)(C)CCC[C@@]3(C)O2`, half-maximal inhibition (IC50) was put at 0.083 µg/mL (≈ 0.292 µM).

In turn, `CC(C[C@@]12CC[C@]3(OO1)C(C)(C)CCC[C@@]3(C)O2)OC(=O)c1ccccc1` (stereo partly specified) showed an IC50 of 0.0239 µg/mL (≈ 0.0638 µM).

In turn, `CC1(C)CCC[C@@]2(C)O[C@]3(C)CC[C@]12OO3` gave an IC50 of 1.35 µg/mL (≈ 5.97 µM). `C[C@H](C[C@@]12C=C[C@]3(OO1)C(C)(C)CCC[C@@]3(C)O2)OC(=O)c1ccccc1` returned an IC50 of 0.789 µg/mL (≈ 2.12 µM).

Regarding `C[C@@H](O)C[C@@]12CC[C@]3(OO1)C(C)(C)CCC[C@@]3(C)O2`, the IC50 came to 0.389 µg/mL (≈ 1.44 µM).

`CC1(C)CCC[C@@]2(C)O[C@]3(C)C=C[C@]12OO3` had an IC50 of more than 1.2 µg/mL. To `C[C@@H](O)C[C@@]12C=C[C@]3(OO1)C(C)(C)CCC[C@@]3(C)O2` belongs 4.93 µg/mL (≈ 18.4 µM); to `C[C@H](C[C@@]12CC[C@]3(OO1)C(C)(C)CCC[C@@]3(C)O2)OC(=O)c1ccccc1`, 1.12 µg/mL (≈ 2.99 µM); to `C[C@@H]1CC[C@H]2[C@@H](C)C(=O)O[C@@H]3O[C@@]4(C)CC[C@@H]1[C@]32OO4` [ARTEMISININ], 0.00113 µg/mL (≈ 0.004 µM).
